Calls of active or inactive are those of the source.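 The calls were made as follows: active = peak KCNK3 inhibition above a set limit at some dose, plus a fitted dose-response curve; inactive = no KCNK3 inhibition, or no dose-response curve.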
molecular target: Potassium channel subfamily K member 3 (Rattus norvegicus) (UniProt O54912); assay: inhibition of rat KCNK3 channel, SAR follow-up, selectivity assay for KCNK9 inhibitor project, cell-based, FluxOR thallium flux, CRC set 2 (AID 623912); conditions: KCNK3-expressing cells, FluxOR thallium flux fluorescence
Sequence (O54912 whole entry, looked up): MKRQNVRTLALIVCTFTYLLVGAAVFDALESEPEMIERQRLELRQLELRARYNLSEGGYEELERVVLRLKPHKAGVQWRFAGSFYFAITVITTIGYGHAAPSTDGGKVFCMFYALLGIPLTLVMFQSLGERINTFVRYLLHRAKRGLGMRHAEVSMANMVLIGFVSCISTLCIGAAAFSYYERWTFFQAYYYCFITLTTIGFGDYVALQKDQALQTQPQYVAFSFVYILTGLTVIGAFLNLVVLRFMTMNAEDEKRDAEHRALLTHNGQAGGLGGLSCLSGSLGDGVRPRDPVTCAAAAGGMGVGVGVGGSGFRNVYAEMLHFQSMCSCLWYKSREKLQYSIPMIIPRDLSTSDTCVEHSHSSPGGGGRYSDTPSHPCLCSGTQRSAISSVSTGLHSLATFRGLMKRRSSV
Outline: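 Material: tetracycline-induced CHO cells expressing rat KCNK3 potassium channel / Probe or stimulus: Tl+/K+ sulfate stimulus buffer (5x stock) / Dosing: compound concentration-response series / Schedule: 90 min FluxOR loading, 20 min compound, 10+110 s recording / Technique: FluxOR Tl+ flux fluorescence / Read-out: IC50 from normalized flux signal / Replicates: at least duplicate concentration-response curves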

Structure (SMILES)	IC50 [nM]
CC(C)n1c(-c2ccco2)n[nH]c1=S	92.2
COc1cccc(C(=O)Nc2cccc(NC(=O)c3ccccc3)c2)c1	212
Cc1cccc(C(=O)Nc2cccc(NC(=O)c3ccncc3)c2)c1	27
COc1ccccc1C(=O)Nc1cccc(NC(=O)c2ccccc2OC(F)(F)F)c1	4
CCOc1ccccc1C(=O)Nc1cccc(NC(=O)c2cccc(C)c2)c1	7.46
S=c1[nH]nc(-c2ccco2)n1CC1CCCCC1	606
Cc1cccc(C(=O)Nc2cccc(NC(=O)c3ccccc3OCC(C)C)c2)c1	206
O=C(Nc1cccc(NC(=O)c2ccco2)c1)c1ccccc1	36.5
CC(C1CC2CCC1C2)n1c(-c2ccco2)n[nH]c1=O (configuration not stated)	181
CC(C1CC2CCC1C2)n1cnnc1-c1ccco1 (configuration not stated)	18
Cc1cccc(C(=O)Nc2cccc(NC(=O)c3ccc(N(C)C)cc3)c2)c1	145
Cc1cccc(C(=O)Nc2cccc(C(=O)Nc3ccccc3)c2)c1	850
Cc1cccc(S(=O)(=O)Nc2cccc(NC(=O)c3ccccc3)c2)c1	1450
CC(C1CC2CCC1C2)n1c(-c2ccco2)n[nH]c1=S (configuration not stated)	341
Cc1cccc(NC(=O)c2ccccc2NC(=O)c2ccccc2)c1	1380
COc1cccc(-c2n[nH]c(=S)n2C(C)C2CC3CCC2C3)c1OC (configuration not stated)	15
COc1cccc(-c2n[nH]c(=S)n2C(C)C2CC3CCC2C3)c1 (configuration not stated)	1290
O=C(Nc1cccc(NC(=O)c2cccc(C(F)(F)F)c2)c1)c1ccccc1	147
O=C(Nc1cccc(NC(=O)c2ccsc2)c1)c1ccccc1	162
COc1cccc(OC)c1C(=O)Nc1cccc(NC(=O)c2cccc(C)c2)c1	148
COc1ccccc1NC(=O)c1cccc(NC(=O)c2ccccc2OC)c1	8
CC(NC(=O)c1ccco1)C1CC2CCC1C2 (configuration not stated)	70
COc1cc(OC)cc(-c2n[nH]c(=S)n2C(C)C2CC3CCC2C3)c1 (configuration not stated)	110
CC(c1cccc2ccccc12)n1c(-c2ccco2)n[nH]c1=S (configuration not stated)	561
CC(c1ccccc1)n1c(-c2ccco2)n[nH]c1=S (configuration not stated)	567

Structure (SMILES)	IC50 [nM]
Cc1cccc(C(=O)Nc2ccc(C(=O)Nc3ccccc3)cc2)c1	183
COc1ccc(C(=O)CSc2nnc(-c3ccco3)n2C(C)C2CC3CCC2C3)cc1OC (configuration not stated)	2080
CC(C1CC2CCC1C2)n1c(-c2ccccc2Cl)n[nH]c1=S (configuration not stated)	2050
Cc1cccc(C(=O)Nc2cccc(NC(=O)c3ccc(Cl)cc3)c2)c1	149
COc1ccc(C(=O)Nc2cccc(NC(=O)c3ccccc3)c2)cc1	2270
CCOc1ccccc1C(=O)Nc1cccc(NC(=O)c2ccccc2C(F)(F)F)c1	2
CCOc1ccccc1NC(=O)c1cccc(NC(=O)c2ccc(C)cc2)c1	134
O=C(Nc1cccc(NC(=O)c2ccc(F)cc2)c1)c1ccccc1	306
Cc1ccc(-c2n[nH]c(=S)n2C(C)C2CC3CCC2C3)cc1 (configuration not stated)	770
Cc1cccc(C(=O)Nc2cccc(NC(=O)c3ccc(C(C)(C)C)cc3)c2)c1	184
CCOc1ccccc1C(=O)Nc1cccc(NC(=O)C2CCCC2)c1	108
CCOc1ccccc1NC(=O)c1cccc(NC(=O)CC2CCCCC2)c1	217
CC(C1CC2CCC1C2)n1c(-c2ccccn2)n[nH]c1=S (configuration not stated)	1300
COc1ccccc1C(=O)Nc1cccc(NC(=O)c2ccccc2C(C)C)c1	7
CC(C)Oc1ccccc1C(=O)Nc1cccc(NC(=O)c2ccccc2OC(F)(F)F)c1	1
CC(C1CC2CCC1C2)n1c(-c2ccc(Cl)cc2)n[nH]c1=S (configuration not stated)	240
CCOc1ccccc1NC(=O)c1cccc(NC(=O)CC2CCCC2)c1	161
O=C(Nc1cccc(NC(=O)C2CCCCC2)c1)c1ccccc1	79.2
Cc1cccc(C(=O)Nc2cccc(NC(=O)c3ccccc3C)c2)c1	90.8
CC(C1CC2CCC1C2)n1c(-c2cccc(F)c2)n[nH]c1=S (configuration not stated)	82
CCOc1ccccc1NC(=O)c1cccc(NC(=O)c2ccccc2C(F)(F)F)c1	29.5
COc1ccccc1C(=O)Nc1cccc(NC(=O)c2ccccc2OC)c1	9.67
Cc1ccccc1C(=O)Nc1cccc(NC(=O)c2ccccc2)c1	104
CC(C1CC2CCC1C2)n1c(SCc2ccccc2)nnc1-c1ccco1 (configuration not stated)	1660
CCOc1ccc(NC(=O)c2cccc(NC(=O)C3CCCC3)c2)cc1	70.2

Structure (SMILES)	IC50 [nM]
O=C(Nc1cccc(NC(=O)c2ccccc2Cl)c1)c1ccccc1	311
O=C(Nc1cccc(NC(=O)c2ccncc2)c1)c1ccccc1	249
Cc1cccc(C(=O)Nc2cccc(NC(=O)c3ccccc3OC(F)(F)F)c2)c1	28.5
CCOc1ccccc1NC(=O)c1cccc(NC(=O)c2cccc(Cl)c2)c1	39
O=C(Nc1cccc(NC(=O)c2cccc(F)c2)c1)c1ccccc1	44.2
Cc1cccc(C(=O)Nc2cccc(NC(=O)c3cccc(C)c3)c2)c1	29.6
COc1ccccc1C(=O)Nc1cccc(NC(=O)c2cccc3ccccc23)c1	3
CC(C1CC2CCC1C2)n1c(-c2cccc(Cl)c2)n[nH]c1=S (configuration not stated)	20
CC(C1CC2CCC1C2)n1c(-c2cccs2)n[nH]c1=S (configuration not stated)	18
Cc1cccc(C(=O)Nc2cccc(NC(=O)c3ccccc3Cl)c2)c1	23
CCOc1ccccc1NC(=O)c1cccc(NC(=O)c2ccccc2Cl)c1	83.9
COc1ccccc1C(=O)Nc1cccc(NC(=O)c2ccccc2C)c1	73
COc1ccccc1NC(=O)c1cccc(NC(=O)C2CCCC2)c1	238
O=C(Nc1ccccc1Cl)c1cccc(NC(=O)C2CCCC2)c1	202
CC(C1CC2CCC1C2)n1c(-c2cccnc2)n[nH]c1=S (configuration not stated)	1020
Cc1cccc(C(=O)Nc2cccc(NC(=O)c3ccccc3C(C)C)c2)c1	328
O=C(Nc1cccc(NC(=O)c2ccccc2C(F)(F)F)c1)c1ccccc1	130
CCOc1ccccc1NC(=O)c1cccc(NC(=O)C2CCOC2)c1 (configuration not stated)	1330
S=c1[nH]nc(-c2ccco2)n1C1CC2CCC1C2 (configuration not stated)	37
O=C(Nc1cccc(NC(=O)c2ccccc2)c1)c1ccccc1	18
CCOc1ccccc1NC(=O)c1cccc(NC(=O)c2ccccc2OC)c1	6.53
COc1ccccc1C(=O)Nc1cc(NC(=O)c2ccccc2C(C)C)ccc1F	10
CCOc1ccccc1NC(=O)c1cccc(NC(=O)c2cccc(C)c2)c1	17
CCOc1ccccc1C(=O)Nc1cccc(NC(=O)c2ccccc2OC)c1	2
CCOc1ccccc1NC(=O)c1cccc(NC(=O)c2ccc(OC)cc2)c1	300

Structure (SMILES)	IC50 [nM]
CC(C)c1ccccc1C(=O)Nc1cccc(NC(=O)c2ccccc2OC(F)(F)F)c1	11
CCOc1ccccc1NC(=O)c1cccc(NC(=O)C(C)(C)C)c1	1320
Cc1cccc(C(=O)Nc2cccc(NC(=O)C3CCCCC3)c2)c1	17
O=C(Nc1cccc(NC(=O)c2cccnc2)c1)c1ccccc1	1290
Cc1cccc(C(=O)Nc2cccc(NC(=O)c3ccco3)c2)c1	143
Cc1cccc(C(=O)Nc2cccc(NC(=O)c3cccc(Cl)c3)c2)c1	3
CCOc1ccccc1NC(=O)c1cccc(NC(=O)C2CCCC2)c1	68.3
COc1ccccc1NC(=O)c1cccc(NC(=O)c2ccccc2C(F)(F)F)c1	42
CC(C1CCCCC1)n1c(-c2ccco2)n[nH]c1=S (configuration not stated)	44
COc1ccccc1NC(=O)c1cccc(NC(=O)C2CCCCC2)c1	86
CC(C1CC2CCC1C2)n1c(-c2ccccc2F)n[nH]c1=S (configuration not stated)	2200
COc1ccccc1NC(=O)c1cccc(NC(=O)CC2CCCC2)c1	86
COc1ccccc1NC(=O)c1cccc(NC(=O)c2ccccc2)c1	64
CCOc1ccccc1NC(=O)c1cccc(NC(=O)c2ccccc2OC(F)(F)F)c1	114
CC(C1CC2CCC1C2)n1c(-c2ccccc2)n[nH]c1=S (configuration not stated)	403
COc1ccccc1C(=O)Nc1cccc(NC(=O)c2cccc(C)c2)c1	11
COc1cccc(C(=O)Nc2cccc(NC(=O)c3cccc(C)c3)c2)c1	31
CC(C1CC2CCC1C2)n1c(-c2ccoc2)n[nH]c1=S (configuration not stated)	298
CCOc1ccccc1NC(=O)c1cccc(NC(=O)c2cccc(C(F)(F)F)c2)c1	232
O=C(Nc1cccc(NC(=O)c2cccs2)c1)c1ccccc1	29.4
CCOc1ccccc1NC(=O)c1cccc(C(=O)NC2CCCC2)c1	342
Cc1cccc(C(=O)Nc2cccc(NC(=O)c3cccs3)c2)c1	3
Cc1cccc(C(=O)Nc2cccc(NC(=O)c3ccccc3)c2)c1	96.3
COc1cccc(-c2nnc(S(C)(=O)=O)n2C(C)C2CC3CCC2C3)c1 (configuration not stated)	106

same assay, conditions: KCNK3-expressing cells, FluxOR thallium flux fluorescence; at 3 µM (top of the series)

Structure (SMILES)	flux ratio, lower = inhibition
Cc1cccc(C(=O)Nc2cccc(NC(=O)c3ccc(C(F)(F)F)cc3)c2)c1	inactive
Cc1cccc(-c2n[nH]c(=S)n2C(C)C2CC3CCC2C3)c1 (configuration not stated)	inactive
CC(C1CC2CCC1C2)n1c(SCC#N)nnc1-c1cccs1 (configuration not stated)	inactive
O=C(Nc1cccc(NC(=O)c2ccc(C(F)(F)F)cc2)c1)c1ccccc1	inactive
CC(c1ccco1)n1c(-c2ccoc2)n[nH]c1=S (configuration not stated)	inactive
Cc1cccc(NC(=O)c2cccc(NC(=O)c3ccccc3)c2)c1	inactive
O=C(Nc1cccc(NC(=O)c2ccc(Cl)cc2)c1)c1ccccc1	inactive
CC(C1CC2CCC1C2)n1c(-c2ccsc2)n[nH]c1=S (configuration not stated)	inactive
COc1ccc(-c2n[nH]c(=S)n2C(C)C2CC3CCC2C3)cc1 (configuration not stated)	inactive
CC(C1CC2CCC1C2)n1c(SC(F)F)nnc1-c1ccco1 (configuration not stated)	inactive
CC(C1CC2CCC1C2)n1c(C2CCOC2)n[nH]c1=S (configuration not stated)	inactive
Cc1cccc(C(=O)Nc2cccc(NC(=O)c3ccccc3C(F)(F)F)c2)c1	inactive
CC(C)(C)c1ccc(C(=O)Nc2cccc(NC(=O)c3ccccc3)c2)cc1	inactive
